From ChEMBL document CHEMBL2177028, “Insights into the structural determinants required for high-affinity binding of chiral cyclopropane-containing ligands to α4β2-nicotinic acetylcholine receptors: an integrated approach to behaviorally active nicotinic ligands” (J Med Chem, 2012)
Activity calls are given as the source filed them. No cut-off for these calls is given here.

How the values were obtained:
[1] = target: T1, Soluble acetylcholine receptor (Aplysia californica, UniProt Q8WSF8); assay: Displacement of [3H]epibatidine from Aplysia californica AChBP
T1 sequence (Q8WSF8 whole entry): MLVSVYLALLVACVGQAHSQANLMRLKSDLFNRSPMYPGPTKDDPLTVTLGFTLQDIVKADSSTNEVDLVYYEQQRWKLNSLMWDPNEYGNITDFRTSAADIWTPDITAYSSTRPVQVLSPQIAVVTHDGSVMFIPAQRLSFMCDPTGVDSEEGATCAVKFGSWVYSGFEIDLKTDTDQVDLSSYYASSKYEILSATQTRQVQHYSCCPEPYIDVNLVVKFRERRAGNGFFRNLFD
How it was run: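 Competition against [3H]epibatidine at acetylcholine binding proteins (Ac- and Ct-AChBP), giving Ki values. Procedure follows the PDSP assay protocol book.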

[2] = target: T2, Neuronal acetylcholine receptor; alpha4/beta2 (Homo sapiens, UniProt P17787+P43681); assay: Antagonist activity at high sensitivity and low sensitivity alpha4beta2-nAChR expressed in human SH-EP1 cells assessed as inhibition of carbamylcholine-induced stimulation effect measured after 10 mins carbamylcholine challenge by 86Rb+ ion flux assay relative to control; assay type: functional, cell-based
How it was run: (§1)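 Receptor inactivation measured by 86Rb+ efflux after 10 min pre-exposure to test ligand, followed by carbamylcholine challenge. Cells: SH-EP1 (human α4β2), SH-SY5Y (α3β4*), TE671/RD (α1β1γδ).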

Mus musculus [3] = assay: Antidepressant activity in mouse assessed as immobility time at 3 mg/kg, ip after 30 mins by mouse forced swim test; assay type: functional, organism-based; parameters: dose 3 mg/kg
How it was run: (§2)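 Mouse forced swim test: mice placed in a beaker of water and time spent passively floating (immobility) recorded. Compounds given intraperitoneally or orally; sertraline 20 mg/kg served as positive control.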

[4] = target: T2, Neuronal acetylcholine receptor; alpha4/beta2; assay: Agonist activity at high sensitivity and low sensitivity alpha4beta2-nAChR expressed in human SH-EP1 cells by 86Rb+ ion flux assay; assay type: functional, cell-based
How it was run: (§3)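 86Rb+ efflux through human α4β2-nAChR (mixed high- and low-sensitivity forms) heterologously expressed in SH-EP1 cells. Agonist efficacy expressed as percent of the response to a maximally efficacious concentration of the full agonist carbamylcholine, with high- and low-sensitivity α4β2 responses reported separately.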

SH-SY5Y [5] = assay: Agonist activity at high sensitivity and low sensitivity alpha3beta4*-nAChR expressed in human SH-SY5Y cells by 86Rb+ ion flux assay; assay type: functional, cell-based
[6] = target: T2, Neuronal acetylcholine receptor; alpha4/beta2; assay: Agonist activity at low sensitivity alpha4beta2-nAChR expressed in human SH-EP1 cells by 86Rb+ ion flux assay relative to carbamylcholine; assay type: functional, cell-based; how it was run: as §3
[7] = target: T3, Acetylcholine receptor; alpha1/beta1/delta/gamma (Homo sapiens) (UniProt P02708+P07510+P11230+Q07001); assay: Antagonist activity at high sensitivity and low sensitivity alpha1beta1gammadelta-nAChR expressed in human TE671/RD cells assessed as inhibition of carbamylcholine-induced stimulation effect measured after 10 mins carbamylcholine challenge by 86Rb+ ion flux assay; assay type: functional, cell-based; how it was run: as §1
[8] = target: Neuronal acetylcholine receptor; alpha4/beta4 (Rattus norvegicus, UniProt P09483+P12392); assay: Displacement of [3H]epibatidine from rat alpha4beta4-nAChRs after 4 hrs by scintillation counting; assay type: protein-complex assay
How it was run: (§4)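 [3H]epibatidine competition binding at heterologously expressed rat nAChR subtypes, run per the PDSP protocol. Native α4β2* receptors were prepared from rat forebrain. Ki values determined.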

SH-SY5Y [9] = assay: Antagonist activity at high sensitivity and low sensitivity alpha3beta4*-nAChR expressed in human SH-SY5Y cells assessed as inhibition of carbamylcholine-induced stimulation effect measured after 10 mins carbamylcholine challenge by 86Rb+ ion flux assay; assay type: functional, cell-based; how it was run: as §1
[10] = target: T2, Neuronal acetylcholine receptor; alpha4/beta2; assay: Agonist activity at high sensitivity alpha4beta2-nAChR expressed in human SH-EP1 cells by 86Rb+ ion flux assay relative to carbamylcholine; assay type: functional, cell-based; how it was run: as §3
[11] = Displacement of [3H]epibatidine from rat alpha4beta2*-nAChRs after 4 hrs by scintillation counting; how it was run: as §4
[12] = target: Neuronal acetylcholine receptor; alpha4/beta2 (Rattus norvegicus, UniProt P09483+P12390); assay: Displacement of [3H]epibatidine from rat alpha4beta2-nAChRs after 4 hrs by scintillation counting; assay type: protein-complex assay; how it was run: as §4
[13] = target: T3, Acetylcholine receptor; alpha1/beta1/delta/gamma (Homo sapiens); assay: Agonist activity at high sensitivity and low sensitivity alpha1beta1gammadelta-nAChR expressed in human TE671/RD cells by 86Rb+ ion flux assay; assay type: functional, cell-based
[14] = target: Neuronal acetylcholine receptor; alpha3/beta4 (Rattus norvegicus, UniProt P04757+P12392); assay: Displacement of [3H]epibatidine from rat alpha3beta4-nAChRs after 4 hrs by scintillation counting; assay type: protein-complex assay; how it was run: as §4
[15] = target: Neuronal acetylcholine receptor; alpha2/beta2 (Rattus norvegicus, UniProt P12389+P12390); assay: Displacement of [3H]epibatidine from rat alpha2beta2-nAChRs after 4 hrs by scintillation counting; assay type: protein-complex assay; how it was run: as §4
Mus musculus [16] = assay: Antidepressant-like effect in mouse assessed as behavioral changes at 5 to 10 mg/kg, ip dosed 15 mins before testing by SmartCube system; assay type: functional, organism-based
How it was run: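 SmartCube automated mouse behavioural profiling. Drug injected 15 min before the session, during which multiple challenges were presented; at least 12 mice per group. Video processed by computer vision to extract over 2000 measures (frequency and duration of states such as grooming and rearing), compared with vehicle signature.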

Mus musculus [17] = assay: Antidepressant activity in mouse assessed as immobility time at 10 mg/kg, ip after 30 mins by mouse forced swim test; assay type: functional, organism-based; parameters: dose 10 mg/kg; how it was run: as §2
[18] = target: T2, Neuronal acetylcholine receptor; alpha4/beta2; assay: Antagonist activity at high sensitivity and low sensitivity alpha4beta2-nAChR expressed in human SH-EP1 cells assessed as inhibition of carbamylcholine-induced stimulation effect measured after 10 mins carbamylcholine challenge by 86Rb+ ion flux assay; assay type: functional, cell-based; how it was run: as §1
[19] = target: Neuronal acetylcholine receptor; alpha3/beta2 (Rattus norvegicus, UniProt P04757+P12390); assay: Displacement of [3H]epibatidine from rat alpha3beta2-nAChRs after 4 hrs by scintillation counting; assay type: protein-complex assay; how it was run: as §4
[20] = target: Neuronal acetylcholine receptor; alpha2/beta4 (Rattus norvegicus, UniProt P12389+P12392); assay: Displacement of [3H]epibatidine from rat alpha2beta4-nAChRs after 4 hrs by scintillation counting; assay type: protein-complex assay; how it was run: as §4
[21] = Selectivity index, ratio of Ki for Aplysia californica AChBP to Ki for Lymnaea stagnalis AChBP
Rattus norvegicus = organism: Rattus norvegicus; assay: Selectivity index, ratio of Ki for rat alpha3beta4 nAChR to Ki for rat alpha4beta2-nAChR; how it was run: as §4
[22] = Metabolic stability in dog liver microsomes assessed as unchanged compound level at 2 uM measured after 1 hr; assay type: ADME, Canis lupus familiaris, Microsome; details: read-out: Stability
How it was run: (§5)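 Compound incubated with mouse, rat, dog or human liver microsomes at a starting concentration of 2 μM for 1 h. Percent of parent remaining unchanged determined.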

Mus musculus [23] = assay: Antidepressant activity in mouse assessed as immobility time at 3 mg/kg, po after 30 mins by mouse forced swim test; assay type: functional, organism-based; parameters: dose 3 mg/kg; how it was run: as §2
[24] = Metabolic stability in mouse liver microsomes assessed as unchanged compound level at 2 uM measured after 1 hr; assay type: ADME, Microsome; details: read-out: Stability; how it was run: as §5
[25] = Metabolic stability in human liver microsomes assessed as unchanged compound level at 2 uM measured after 1 hr; assay type: ADME, Microsome; details: read-out: Stability; how it was run: as §5
[26] = Metabolic stability in rat liver microsomes assessed as unchanged compound level at 2 uM measured after 1 hr; assay type: ADME, Microsome; details: read-out: Stability; how it was run: as §5
Mus musculus [27] = assay: Antidepressant activity in mouse assessed as immobility time at 3 to 30 mg/kg, po after 30 mins by mouse forced swim test; assay type: functional, organism-based; how it was run: as §2

Neuronal acetylcholine receptor; alpha2/beta4, sequence (P12389 whole entry): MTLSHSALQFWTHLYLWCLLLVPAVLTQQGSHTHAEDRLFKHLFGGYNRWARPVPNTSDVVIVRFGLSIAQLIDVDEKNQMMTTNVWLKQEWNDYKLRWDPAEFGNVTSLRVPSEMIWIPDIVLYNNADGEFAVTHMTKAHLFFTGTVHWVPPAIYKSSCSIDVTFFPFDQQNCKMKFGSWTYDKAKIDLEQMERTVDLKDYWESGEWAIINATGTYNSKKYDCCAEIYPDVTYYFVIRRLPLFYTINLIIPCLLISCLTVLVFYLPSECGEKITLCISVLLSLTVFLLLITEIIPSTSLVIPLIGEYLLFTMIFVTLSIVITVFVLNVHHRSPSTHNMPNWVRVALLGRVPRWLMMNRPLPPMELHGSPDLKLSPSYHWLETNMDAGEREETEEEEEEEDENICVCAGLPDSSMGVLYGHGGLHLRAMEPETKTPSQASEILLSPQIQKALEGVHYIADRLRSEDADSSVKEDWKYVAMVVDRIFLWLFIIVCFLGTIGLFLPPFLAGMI
Neuronal acetylcholine receptor; alpha2/beta4, sequence (P12392 whole entry): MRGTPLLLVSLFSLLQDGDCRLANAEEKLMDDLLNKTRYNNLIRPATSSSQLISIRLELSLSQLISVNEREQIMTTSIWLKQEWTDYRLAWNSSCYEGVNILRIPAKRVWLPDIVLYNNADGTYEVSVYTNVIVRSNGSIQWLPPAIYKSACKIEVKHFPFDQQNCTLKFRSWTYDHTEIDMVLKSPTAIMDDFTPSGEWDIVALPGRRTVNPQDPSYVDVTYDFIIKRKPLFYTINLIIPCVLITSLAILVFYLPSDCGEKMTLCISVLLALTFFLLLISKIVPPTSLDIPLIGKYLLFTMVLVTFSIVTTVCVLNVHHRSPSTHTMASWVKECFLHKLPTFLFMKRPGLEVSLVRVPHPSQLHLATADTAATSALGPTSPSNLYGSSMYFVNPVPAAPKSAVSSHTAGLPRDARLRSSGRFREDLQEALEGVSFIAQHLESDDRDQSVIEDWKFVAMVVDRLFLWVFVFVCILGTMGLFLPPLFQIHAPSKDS
Neuronal acetylcholine receptor; alpha2/beta2, sequence (P12389 whole entry): as the sequence (P12389 whole entry) above
Neuronal acetylcholine receptor; alpha2/beta2, sequence (P12390 whole entry): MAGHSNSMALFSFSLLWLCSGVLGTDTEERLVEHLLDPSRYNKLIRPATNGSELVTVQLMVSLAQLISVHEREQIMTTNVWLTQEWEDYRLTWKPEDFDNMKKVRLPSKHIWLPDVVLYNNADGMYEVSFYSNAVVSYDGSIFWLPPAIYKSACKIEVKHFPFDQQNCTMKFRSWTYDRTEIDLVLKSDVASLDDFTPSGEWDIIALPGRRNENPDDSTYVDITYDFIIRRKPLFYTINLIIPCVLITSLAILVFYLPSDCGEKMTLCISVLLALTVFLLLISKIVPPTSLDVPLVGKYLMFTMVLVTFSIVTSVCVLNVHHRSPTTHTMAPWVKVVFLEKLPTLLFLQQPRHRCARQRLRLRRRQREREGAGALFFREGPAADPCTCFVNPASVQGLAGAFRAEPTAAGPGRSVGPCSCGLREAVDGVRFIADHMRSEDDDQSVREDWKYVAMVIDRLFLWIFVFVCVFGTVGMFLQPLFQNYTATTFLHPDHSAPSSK
Neuronal acetylcholine receptor; alpha4/beta2 (Rattus norvegicus, UniProt P09483+P12390), sequence (P09483 whole entry): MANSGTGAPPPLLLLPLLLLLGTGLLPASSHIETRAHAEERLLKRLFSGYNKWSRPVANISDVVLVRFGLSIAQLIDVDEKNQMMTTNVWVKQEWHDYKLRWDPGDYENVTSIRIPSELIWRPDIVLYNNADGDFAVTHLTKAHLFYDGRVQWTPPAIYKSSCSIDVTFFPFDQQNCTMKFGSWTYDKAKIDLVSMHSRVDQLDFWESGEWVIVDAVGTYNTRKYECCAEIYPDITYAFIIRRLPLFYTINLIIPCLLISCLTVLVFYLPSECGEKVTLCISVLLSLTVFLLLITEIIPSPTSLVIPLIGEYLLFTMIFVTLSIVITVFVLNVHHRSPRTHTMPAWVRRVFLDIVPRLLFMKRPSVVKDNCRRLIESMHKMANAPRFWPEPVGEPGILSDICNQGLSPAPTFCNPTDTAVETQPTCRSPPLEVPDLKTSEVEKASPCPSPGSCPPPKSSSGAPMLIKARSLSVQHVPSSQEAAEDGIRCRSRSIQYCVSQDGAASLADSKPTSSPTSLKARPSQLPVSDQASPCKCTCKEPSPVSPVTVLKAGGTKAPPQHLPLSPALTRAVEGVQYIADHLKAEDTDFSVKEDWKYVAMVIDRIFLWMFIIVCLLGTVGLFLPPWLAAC
Neuronal acetylcholine receptor; alpha4/beta2 (Rattus norvegicus, UniProt P09483+P12390), sequence (P12390 whole entry): as the sequence (P12390 whole entry) above
Neuronal acetylcholine receptor; alpha4/beta4, sequence (P09483 whole entry): as the sequence (P09483 whole entry) above
Neuronal acetylcholine receptor; alpha4/beta4, sequence (P12392 whole entry): as the sequence (P12392 whole entry) above
T2 sequence (P17787 whole entry): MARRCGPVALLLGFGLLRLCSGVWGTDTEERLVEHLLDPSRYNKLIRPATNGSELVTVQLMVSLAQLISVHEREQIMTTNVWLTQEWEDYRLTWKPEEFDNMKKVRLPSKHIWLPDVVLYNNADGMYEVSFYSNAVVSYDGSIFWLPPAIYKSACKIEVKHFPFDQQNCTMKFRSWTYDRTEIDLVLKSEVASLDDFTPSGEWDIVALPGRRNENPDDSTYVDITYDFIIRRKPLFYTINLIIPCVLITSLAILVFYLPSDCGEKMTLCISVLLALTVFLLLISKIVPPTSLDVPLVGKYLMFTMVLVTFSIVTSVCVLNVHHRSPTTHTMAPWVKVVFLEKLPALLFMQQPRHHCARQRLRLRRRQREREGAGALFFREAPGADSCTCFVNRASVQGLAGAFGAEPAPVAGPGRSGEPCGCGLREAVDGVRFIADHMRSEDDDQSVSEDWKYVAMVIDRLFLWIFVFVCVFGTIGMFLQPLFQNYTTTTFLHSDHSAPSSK
T2 sequence (P43681 whole entry): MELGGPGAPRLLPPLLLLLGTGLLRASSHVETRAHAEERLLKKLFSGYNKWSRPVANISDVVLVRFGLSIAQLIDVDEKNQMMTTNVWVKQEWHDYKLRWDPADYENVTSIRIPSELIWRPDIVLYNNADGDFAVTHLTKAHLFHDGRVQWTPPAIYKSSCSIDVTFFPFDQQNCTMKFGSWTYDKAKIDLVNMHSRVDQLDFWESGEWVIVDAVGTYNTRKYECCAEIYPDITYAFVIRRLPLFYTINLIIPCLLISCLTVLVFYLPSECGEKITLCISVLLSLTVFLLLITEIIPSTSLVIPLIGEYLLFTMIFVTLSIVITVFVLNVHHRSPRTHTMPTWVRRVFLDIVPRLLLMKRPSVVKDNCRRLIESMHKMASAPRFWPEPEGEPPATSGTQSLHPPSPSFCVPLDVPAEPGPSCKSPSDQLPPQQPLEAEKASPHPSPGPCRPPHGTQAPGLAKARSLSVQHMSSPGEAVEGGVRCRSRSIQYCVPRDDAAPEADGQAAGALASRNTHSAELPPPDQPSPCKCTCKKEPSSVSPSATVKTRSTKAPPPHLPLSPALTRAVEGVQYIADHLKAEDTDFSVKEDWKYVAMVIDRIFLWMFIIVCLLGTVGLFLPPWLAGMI
Neuronal acetylcholine receptor; alpha3/beta4, sequence (P04757 whole entry): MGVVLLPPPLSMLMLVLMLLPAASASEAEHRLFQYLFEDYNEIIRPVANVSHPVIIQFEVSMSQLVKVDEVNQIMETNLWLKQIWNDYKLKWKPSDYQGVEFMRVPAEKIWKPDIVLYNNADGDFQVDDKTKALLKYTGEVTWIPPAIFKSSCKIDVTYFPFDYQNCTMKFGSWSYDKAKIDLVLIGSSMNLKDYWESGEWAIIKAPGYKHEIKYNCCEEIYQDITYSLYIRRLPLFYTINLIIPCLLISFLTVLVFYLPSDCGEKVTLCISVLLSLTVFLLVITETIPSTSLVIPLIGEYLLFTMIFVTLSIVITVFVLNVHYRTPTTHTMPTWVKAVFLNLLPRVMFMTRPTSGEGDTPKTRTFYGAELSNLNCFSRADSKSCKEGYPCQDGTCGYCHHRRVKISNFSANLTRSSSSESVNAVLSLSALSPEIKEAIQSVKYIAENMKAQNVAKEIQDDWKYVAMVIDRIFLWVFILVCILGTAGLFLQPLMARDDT
Neuronal acetylcholine receptor; alpha3/beta4, sequence (P12392 whole entry): as the sequence (P12392 whole entry) above
Neuronal acetylcholine receptor; alpha3/beta2, sequence (P04757 whole entry): as the sequence (P04757 whole entry) above
Neuronal acetylcholine receptor; alpha3/beta2, sequence (P12390 whole entry): as the sequence (P12390 whole entry) above

Question: Which Ki [1] does the source give for CN1CCC[C@H]1c1cccnc1 [NICOTINE] here?
Answer: 598 nM

Question: Which results are given for CC[C@H]1C[C@@H]1c1cncc(OC[C@@H]2CCN2)c1?
Answer: Efficacy [2]: 87%; Activity (Mus musculus [3]): inactive; EC50 [4]: 19.1 nM; Activity (SH-SY5Y [5]): inactive; Activity [6]: inactive; inhibition [7]: inactive; Ki [8]: 14.8 nM; inhibition (SH-SY5Y [9]): inactive; Efficacy [10]: 68%; Ki [11]: 1.2 nM; Ki [12]: 0.4 nM; Activity [13]: inactive; Ki [14]: 852 nM; Ki [15]: 0.4 nM; Activity (Mus musculus [16]): Active; Activity (Mus musculus [17]): inactive; IC50 [18]: 22.2 nM; Ki [19]: 10.3 nM; Ki [20]: 41.8 nM

Question: For CNC(=O)OCC[C@H]1C[C@@H]1c1cncc(OC[C@@H]2CCN2)c1, which Ki [1] is on record?
Answer: 1930 nM

Question: What about the Ratio Ki [21] of the same compound?
Answer: 80

Question: And the Activity (Mus musculus [16])?
Answer: Active

Question: With FC(F)C[C@H]1C[C@@H]1c1cncc(OC[C@@H]2CCN2)c1 as the compound, how does the Efficacy [2] read?
Answer: 86%

Question: And the Activity (Mus musculus [3])?
Answer: inactive

Question: What about the EC50 [4] of the same compound?
Answer: 8.8 nM

Question: And the Activity (SH-SY5Y [5])?
Answer: inactive

Question: What about the Activity [6] of the same compound?
Answer: inactive

Question: What about the inhibition [7] of the same compound?
Answer: inactive

Question: What about the Ki [8] of the same compound?
Answer: 23 nM

Question: And the inhibition (SH-SY5Y [9])?
Answer: inactive

Question: What about the Efficacy [10] of the same compound?
Answer: 75%

Question: And the Ki [11]?
Answer: 0.8 nM

Question: What about the Ki [12] of the same compound?
Answer: 0.1 nM

Question: And the Activity [13]?
Answer: inactive

Question: What about the Ki [14] of the same compound?
Answer: 1980 nM

Question: What about the Ratio Ki (Rattus norvegicus) of the same compound?
Answer: > 16000

Question: What about the Ki [15] of the same compound?
Answer: 0.3 nM

Question: And the Activity (Mus musculus [16])?
Answer: Active

Question: What about the Activity (Mus musculus [17]) of the same compound?
Answer: inactive

Question: And the IC50 [18]?
Answer: 8.6 nM

Question: And the Ki [19]?
Answer: 6.9 nM

Question: What about the Ki [20] of the same compound?
Answer: 85.4 nM

Question: What does the source list for OCC[C@H]1C[C@@H]1c1cncc(OC[C@@H]2CCN2)c1?
Answer: Ki [1]: 979 nM; Ratio Ki [21]: 80; Activity (Mus musculus [16]): Active

Question: Which Efficacy [2] does the source give for FCC[C@H]1C[C@@H]1c1cncc(OC[C@@H]2CCN2)c1 here?
Answer: 81%

Question: What about the remaining at 1 h, 2 µM [22] of the same compound?
Answer: ≥ 98%

Question: And the Activity (Mus musculus [3])?
Answer: Active

Question: And the EC50 [4]?
Answer: 11.3 nM

Question: What about the Activity (SH-SY5Y [5]) of the same compound?
Answer: inactive

Question: And the Activity (Mus musculus [23])?
Answer: Active

Question: What about the Activity [6] of the same compound?
Answer: inactive

Question: What about the inhibition [7] of the same compound?
Answer: inactive

Question: And the Ki [8]?
Answer: 39.1 nM

Question: What about the inhibition (SH-SY5Y [9]) of the same compound?
Answer: inactive

Question: What about the Efficacy [10] of the same compound?
Answer: 76%

Question: And the Ki [11]?
Answer: 0.9 nM

Question: What about the Ki [12] of the same compound?
Answer: 0.2 nM

Question: And the Activity [13]?
Answer: inactive

Question: What about the Ki [14] of the same compound?
Answer: 3220 nM

Question: What about the Ratio Ki (Rattus norvegicus) of the same compound?
Answer: > 16000

Question: And the Ki [15]?
Answer: 0.4 nM

Question: And the Activity (Mus musculus [16])?
Answer: Active

Question: What about the Activity (Mus musculus [17]) of the same compound?
Answer: Active

Question: And the IC50 [18]?
Answer: 10.2 nM

Question: What about the Ki [19] of the same compound?
Answer: 6.1 nM

Question: And the remaining at 1 h, 2 µM [24]?
Answer: ≥ 98%

Question: And the remaining at 1 h, 2 µM [25]?
Answer: ≥ 98%

Question: And the remaining at 1 h, 2 µM [26]?
Answer: ≥ 98%

Question: And the Ki [20]?
Answer: 138 nM

Question: What about the Activity (Mus musculus [27]) of the same compound?
Answer: Active
